# Measured values as given in ChEMBL document CHEMBL1124344, “5-Piperazinylalkyl-2(3H)-oxazolones with neuroleptic activity” (J Med Chem, 1989).
# Legend:
# Mus musculus [1] = experiment: Inhibition of spontaneous motor activity in mice, by administering perorally at a dose of 90 mg/kg; assay type: functional; conditions: route oral
# Outline: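 Mice fasted overnight, then dosed orally with compound (weighed as base) suspended in arabic gum, 10 mL/kg, with vehicle controls; 1 h pretreatment for screening tests, 1 or 5 h for others. Groups of five; locomotor activity counted 10 min in photocell activity cage, at least two groups per dose. ED50 = dose giving 50% inhibition versus controls, by probit analysis.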
# Rattus norvegicus [2] = experiment: Antagonistic activity against apomorphine-induced stereotypy in rats, by administering perorally at a dose of 90 mg/kg; assay type: functional; conditions: route oral
# Outline: (§1)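 Male rats fasted overnight and given oral doses in arabic gum suspension (10 mL/kg) 1 h, or 1 and 5 h, before challenge. Apomorphine 3 mg/kg iv, with stereotypy observed 20 min later. ED50 is the dose inhibiting stereotypy in 50% of rats, per Janssen's method. Parenthetical entries give the maximal dose and percent activity.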
# [3] = Lethal dose in mice (LD50) following i.p. dosing; assay type: toxicity, organism-based; conditions: mouse, in vivo, ip
# Outline: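 Acute toxicity tested in mice by the intraperitoneal route. LD50 is the dose killing 50% of treated mice, computed by Finney probit analysis; values are approximate.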
# Rattus norvegicus [4] = experiment: Activity to evoke catalepsy in rats, by administering perorally at a dose of 90 mg/kg; assay type: functional; conditions: route oral
# Outline: (§2)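 Rats fasted overnight and given oral doses in arabic gum suspension (10 mL/kg), 1 h before screening or 1 and 5 h before profile testing. Forelegs placed on a horizontal bar 7 cm high, three times at 5-min intervals. Immobility of at least 15 s counts as catalepsy. ED50 is the dose giving catalepsy in 50% of rats, by probit analysis. Parenthetical entries give the maximal dose and percent activity.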
# Mus musculus [5] = experiment: Inhibition of amphetamine-induced hypermobility in mice following p.o. administration.; assay type: functional; conditions: po
# Outline: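 Compounds were given orally to male mice (gum arabic suspension, 10 mL/kg, fasted) in groups of five. Amphetamine 4 mg/kg ip followed 30 min later. After another 10 min, motility was recorded for 15 min with a photocell actophotometer. ED50, by probit analysis, is the dose giving 50% reduction against controls.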
# Rattus norvegicus [6] = experiment: Antagonistic activity against apomorphine-induced stereotypy in rats, by administering perorally at a dose of 60 mg/kg; assay type: functional; conditions: route oral; outline: as §1
# Rattus norvegicus [7] = experiment: Activity to evoke catalepsy in rats, by administering perorally at a dose of 60 mg/kg; assay type: functional; conditions: route oral; outline: as §2
# Mus musculus [8] = experiment: Inhibition of spontaneous motor activity in mice, by administering perorally; assay type: functional; conditions: po
# Outline: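 Mice in groups of five were dosed orally with gum arabic suspensions at 10 mL/kg after an overnight fast, with a vehicle control group. Locomotion was counted for 10 min in a photocell activity cage, in at least two groups per dose. ED50, by probit analysis, is the dose giving 50% inhibition against controls.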
structure (smiles),measurement,setting,value
Oc1nc(-c2ccc(F)cc2)c(CCN2CCN(c3cc(Cl)ccc3Cl)CC2)o1,inhibition in vivo at 90 mg/kg,Mus musculus [1],45%
same,inhibition in vivo at 90 mg/kg,Rattus norvegicus [2],0%
same,LD50,[3],750 mg/kg
same,inhibition in vivo at 90 mg/kg,Rattus norvegicus [4],0%
same,ED50,Mus musculus [5],10 mg/kg
Cc1ccccc1N1CCN(CCc2oc(O)nc2-c2ccc(F)cc2)CC1,LD50,[3],250 mg/kg
same,inhibition in vivo at 60 mg/kg,Rattus norvegicus [6],0%
same,ED50,Mus musculus [5],8.6 mg/kg
same,inhibition in vivo at 60 mg/kg,Rattus norvegicus [7],0%
same,ED50,Mus musculus [8],6.3 mg/kg
